Entries after “also recorded” stand apart in the source; their conditions may differ.
Tests used:
[1] = Stability of 3ketoLG in buffer; type: physicochemical; conditions: for k: 10 mM 3ketoLG; for Ea: linear regression of the Arrhenius equation
Outline: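 Ketosugar is incubated at 30–70 °C in 50 mM sodium phosphate or 50 mM sodium acetate (pH 4.0, 5.0) buffers. At each time point, aliquots are diluted 1:20 into 1 mM acetic acid and quantified by HPLC. k comes from a single-exponential fit of the time course, and t1/2 = ln2/k. Ea at each pH comes from linear Arrhenius regression.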

[2] = Stability of 3ketoLG in acid; type: physicochemical; conditions: 100 °C, 1 h
Outline: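 Test ketosugar at 10 mM is dissolved in HCl (1, 10 or 100 mM) and held at 100 °C for 1 h. After cooling, samples are diluted 1:20 in water. Remaining ketosugar is quantified by HPLC (50 µL injection) on a KS-801 column with water eluent and charged-aerosol detection.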

[3] = Heat treatment of 3ketoLG and 3ketoMeβGlc in sodium phosphate buffer, HPLC; type: physicochemical; conditions: sodium phosphate buffer 50 mM, pH 8.0, 60 min at 60 °C
Outline: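 Samples are analysed by HPLC on a Shodex SUGAR KS-801 column (8.0 × 300 mm). Water is the eluent at 1 mL/min and 60 °C, with corona charged-aerosol detection. Chromatograms taken before and after heat treatment are compared.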

[4] = Solubility in aqueous solution; type: physicochemical; conditions: aqueous solution / reaction mixture
[5] = target: pyranose oxidase (P2O) (Trametes versicolor, UniProt P79076); experiment: Measurement of P2O activity; type: biochemical, Coriolus sp.; conditions: for Km: P2O, LG: linear S–V relationship between 4 and 40 mM
[6] = 30 °C and pH 7.0; cited from earlier work
[7] = substrate 10 mM, 30 °C, MOPS-Na buffer 25 mM, pH 7.5

Compound `O=C1[C@@H](O)[C@@H]2OC[C@@H](O2)[C@H]1O` [3ketoLG, 1,6-anhydro-β-D-ribo-hexopyranos-3-ulose] has a k ([1]; pH 4.0, 70 °C, sodium acetate buffer 50 mM) of 0.062 ± 0.002 h⁻¹, a k ([1]; pH 5.0, 70 °C, sodium acetate buffer 50 mM) of 0.20 ± 0.01 h⁻¹ and a k ([1]; pH 6.0, 40 °C, sodium phosphate buffer 50 mM) of 0.028 ± 0.003 h⁻¹. The k ([1]; pH 6.0, 50 °C, sodium phosphate buffer 50 mM) was 0.085 ± 0.005 h⁻¹, the k ([1]; pH 6.0, 60 °C, sodium phosphate buffer 50 mM) was 0.32 ± 0.04 h⁻¹ and the k ([1]; pH 6.0, 70 °C, sodium phosphate buffer 50 mM) was 1.0 ± 0.1 h⁻¹. It also gave an Ea ([1]; pH 6.0) of 26.1 kcal/mol, a k ([1]; pH 7.0, 30 °C, sodium phosphate buffer 50 mM) of 0.043 ± 0.003 h⁻¹ and a k ([1]; pH 7.0, 40 °C, sodium phosphate buffer 50 mM) of 0.13 ± 0.01 h⁻¹. The k ([1]; pH 7.0, 50 °C, sodium phosphate buffer 50 mM) was 0.33 ± 0.02 h⁻¹, the k ([1]; pH 7.0, 60 °C, sodium phosphate buffer 50 mM) was 1.7 ± 0.1 h⁻¹ and the k ([1]; pH 7.0, 70 °C, sodium phosphate buffer 50 mM) was 4.4 ± 0.1 h⁻¹. For the same compound, the Ea ([1]; pH 7.0) was 24.4 kcal/mol, the k ([1]; pH 8.0, 30 °C, sodium phosphate buffer 50 mM) was 0.083 ± 0.005 h⁻¹ and the k ([1]; pH 8.0, 40 °C, sodium phosphate buffer 50 mM) was 0.21 ± 0.02 h⁻¹. The k ([1]; pH 8.0, 50 °C, sodium phosphate buffer 50 mM) was 0.57 ± 0.03 h⁻¹, the k ([1]; pH 8.0, 60 °C, sodium phosphate buffer 50 mM) was 3.0 ± 0.1 h⁻¹ and the k ([1]; pH 8.0, 70 °C, sodium phosphate buffer 50 mM) was 9.1 ± 0.4 h⁻¹. The Ea ([1]; pH 8.0) was 24.9 kcal/mol, the “Decrease of 3ketoLG” value ([2]; 1 mM HCl) was “No significant decrease” and the 3ketoLG remained ([2]; 100 mM HCl) was over 90%. For the same compound, the “Change on heat treatment (HPLC)” value [3] was “significantly decreased” and the Solubility [4] was “poor solubility; also recorded: low solubility”.
In the case of `O=C[C@H](O)[C@@H](O)[C@H](O[C@@H]1O[C@H](CO)[C@@H](O)[C@H](O)[C@H]1O)[C@H](O)CO` [cellobiose], the “Oxidation by P2O” value [5] is reported as “did not oxidize”.
In the case of `COC1OC(CO)C(O)C(O)C1O` [methyl-α-D-glucopyrnaoside], the “Oxidation by P2O” value [5] is reported as “did not oxidize”.
For `O=C1CO[C@H](CO)[C@@H](O[C@@H]2O[C@H](CO)[C@@H](O)[C@H](O)[C@H]2O)[C@@H]1O` [1,5-anhydro-4-O-β-D-glucopyranosyl-D-fructose], the half-life [6] is given as 17 h.
For `OC[C@H]1OC(O)[C@H](O)[C@@H](O)[C@@H]1O` (stereo partly drawn) [D-glucose], the Km [5] was 1000 µM, the “Specific activity of P2O” value [5, 7] was 5.1 U/mg-solid and the “Specific activity of P2O relative to D-glucose” value ([5]; substrate 10 mM, 30 °C, MOPS-Na buffer 25 mM, pH 7.5, D-glucose = 100 %) was 100%.
In the case of `O[C@@H]1[C@@H](O)[C@@H]2OC[C@@H](O2)[C@H]1O` [LG, 1,6-anhydro-β-D-glucopyranose], the Km [5] is reported as over 40000 µM and the “Specific activity of P2O” value [5, 7] is reported as 0.018 U/mg-solid.
